High-throughput results deposited in PubChem BioAssay by The Scripps Research Institute Molecular Screening Center.
In the library only some 3% were active in any assay of this set; here they are far more common.
S1P1 ag-PAM: S1P1 agonists and agonism potentiators, primary screen, cell-based, primary and confirmation screens, CRE-bla reporter. Sphingosine 1-phosphate receptor 1 (Homo sapiens), P21453. S1P1 CRE-bla cells, forskolin, beta-lactamase FRET, potentiator mode; S1P1 agonist co-added at EC20, 2 nM; 100% = saturating reference agonist, 0% = basal. activation, % at 9.5 µM. hit rate 0.57% among 56,000;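 active means activation above a cutoff set at the mean activation of all tested compounds plus 3 SD, cut at about 54% in these data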;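 further: forskolin at 4 µM as EC80 and the EC20 agonist is SEW2871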
Target sequence (P21453 whole entry, looked up): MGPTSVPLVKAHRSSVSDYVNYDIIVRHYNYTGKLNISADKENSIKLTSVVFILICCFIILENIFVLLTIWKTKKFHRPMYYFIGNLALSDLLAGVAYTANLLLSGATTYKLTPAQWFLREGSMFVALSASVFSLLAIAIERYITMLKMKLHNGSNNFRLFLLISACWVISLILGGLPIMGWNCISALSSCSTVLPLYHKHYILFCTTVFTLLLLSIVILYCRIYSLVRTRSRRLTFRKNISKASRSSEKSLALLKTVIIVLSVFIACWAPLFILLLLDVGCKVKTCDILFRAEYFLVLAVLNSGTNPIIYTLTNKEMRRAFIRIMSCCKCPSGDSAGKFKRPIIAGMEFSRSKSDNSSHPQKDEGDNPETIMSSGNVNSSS
5HT1a ag: human 5-HT1a receptor agonists, primary screen, cell-based, CHO, Ga15 NFAT-bla reporter | 5-hydroxytryptamine receptor 1A (Homo sapiens), P08908 | CHO 5-HT1a Ga15 NFAT-bla reporter, FRET ratio; 0% basal, 100% maximal reference agonist | activation, % at 10 µM | hit rate 0.56% among 65,000;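 active means activation above the screen-wide mean activation plus 3 SD, cut at about 19% in these data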
HTR1E agonist: 5-HT1E receptor agonists, primary screen, cell-based, HTS; 5-hydroxytryptamine receptor 1E (Homo sapiens), P28566; CHO 5-HT1E Ga15 NFAT-bla reporter, FRET; 0% DMSO wells, 100% control agonist wells; activation, % at 6 µM; hit rate 0.69% among 65,000; AID 574, 2007;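 active means activation above a set limit, the screen-wide mean activation plus 3 SD, cut at about 8.5% in these data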
S1P3 agonist: human S1P3 receptor agonists, primary screen, cell-based, primary and confirmation, NFAT-BLA reporter; AID 373, 2006; S1P3 NFAT-BLA reporter cells, agonism, FRET ratio; relative to 1 µM S1P, basal subtracted; hit rate 0.1% among 60,000; Sphingosine 1-phosphate receptor 3 (Homo sapiens), Q99500; activation, % at 4.5 µM;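 active means activation above the screen-wide mean plus 3 SD, cut at about 4.5% in these data, passing the limit was not always enough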
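Benchmarks: high control 1 µM S1P / System: stable CHO line with human S1P3, Gα16, NFAT-BLA reporter / Dosing: single compound concentration, 4.5 µM final / Timing: 4 h compound at 37 °C, 2 h substrate at RT / Measured by: FRET β-lactamase substrate fluorescence, excitation 405 nm, 460/535 nm emission ratio, background-subtracted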
HTR1E antagonist: 5-HT1E receptor antagonists, primary screen, cell-based, HTS; 5-hydroxytryptamine receptor 1E (Homo sapiens), P28566; CHO 5-HT1E Ga15 NFAT-bla reporter, FRET, antagonist; inhibition, % at 6 µM; hit rate 0.99% among 65,000; AID 571, 2007;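 active means inhibition above a set limit, the mean inhibition across every tested compound plus 3 SD, cut at about 29% in these data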;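 further: signal is the 460 over 535 nm emission ratio of beta-lactamase substrate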
5-HT1A blocker: human 5-HT1a receptor antagonists, primary screen, cell-based, CHO, Ga15 NFAT-bla reporter; CHO 5-HT1a Ga15 NFAT-bla reporter, antagonist mode; inhibition, % at 10 µM; hit rate 0.68% among 62,000;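 active means inhibition above the mean of all tested compounds plus 3 SD, cut at about 43% in these data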;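 further: receptor stimulated by 5-CT agonist at 100 nM near EC80; beta-lactamase reporter measured by ratiometric fluorescence of a cleavable substrate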
Of the large screens only hits and unclear results are named; the others gave an inactive call.

COc1ccc(C)cc1NC(=O)C1CC(=O)OC12CCCCC2 (centres undefined)	none (no result: S1P1 ag-PAM)
CC1=C/C(=C/N(C)c2ccccc2)C(=O)S1	5-HT1A blocker 44
C=CCOC(=O)c1[nH]c2c(c1C)C(=O)CC(c1ccco1)C2 (centres undefined)	HTR1E antagonist 76, 5-HT1A blocker 51
CCCCNC1C(CC)C(CCC)C(C#N)(C#N)C1(C#N)C#N (centres undefined)	HTR1E antagonist 37, 5-HT1A blocker 63
COc1ccc(C2=NOC(C(=O)NCc3ccccc3)C2)cc1 (centres undefined)	HTR1E antagonist 39
O=C(CCCN1CCC(c2ccccc2)C1)c1ccc2c(c1)OCCO2 (centres undefined)	5-HT1A blocker 82
Cn1c(=O)cc(SCC(=O)NCCCN2CCOCC2)c2ccccc21	none
O=C(CSc1ccc2nnc(-c3cccnc3)n2n1)NCc1ccc2c(c1)OCO2	none
COc1cccc(C(=O)Cn2c(=N)n(C)c3ccccc32)c1	5-HT1A blocker 47
O=S(=O)(c1cccs1)N1CCN(CC(O)COc2cc(Cl)ccc2Cl)CC1 (centres undefined)	S1P1 ag-PAM 66.0
CC(=O)N1CCN(S(=O)(=O)c2ccc(S(=O)(=O)NCC(C)C)cc2)CC1	none
CS(=O)(=O)N(CCc1ccccc1)CC(=O)NCC1CCCO1 (centres undefined)	none
CCOC(=O)CC(/C(C)=N\O)c1ccccc1 (centres undefined)	HTR1E agonist 40
O=C(CCn1c(=O)sc2ccccc21)NCc1cccs1	5HT1a ag 74 (no result: S1P1 ag-PAM, S1P3 agonist)
O=CN(Cc1ccco1)C1(C(=O)NC2CCCCC2)CCCCC1	none
CC1CCN(C(=O)CSc2nc3cccnc3n2C)CC1	5HT1a ag 89
CC(=O)c1cc2c(cc1NC(=O)CN1CCN(c3cccc(C(F)(F)F)c3)CC1)OCO2	none (no result: S1P1 ag-PAM, S1P3 agonist)
CN(C)c1ccc(-c2nn3c(-c4ccc(Cl)cc4Cl)nnc3s2)cc1	HTR1E antagonist 37
c1ccc(CNc2ncnc3c2cnn3-c2ccccc2)cc1	HTR1E antagonist 29
CCOC(=O)c1cc2c(ccn2C)n1CC(=O)N1CCN(c2ccccc2)CC1	none
Cn1ncc(N)c1C(=O)Nc1cccc(C(F)(F)F)c1	5HT1a ag 45
CCOC(=O)c1ccc(NC(=O)Nc2ccc3c4c(cccc24)C(=O)N3CC)cc1	HTR1E antagonist 30
O=C(CC1Oc2ccc(Cl)cc2NC1=O)NC1CCCCCC1 (centres undefined)	none
Nc1nonc1C(=O)OCC(=O)N1CCCCC1	none
Cc1oc(-c2ccccc2)nc1Cn1cccc1C1=NC(c2ccccc2)CO1 (centres undefined)	S1P1 ag-PAM 104
CCN(CC)c1ccc(NC(=O)c2cc(OC)cc(OC)c2)c(C)c1	HTR1E antagonist 42, 5-HT1A blocker 52 (no result: S1P1 ag-PAM)
CN1CCN(S(=O)(=O)c2ccc(NC(=O)c3cccs3)cc2)CC1	none
N#Cc1c(-c2cccs2)cc(-c2cccnc2)nc1N	HTR1E antagonist 44.2
COc1cc(OC)cc(-c2nnc(SCC(=O)Nc3cc(C)on3)o2)c1	none
Clc1ccc(-c2nc3nc4ccccc4nc3n2Cc2ccco2)cc1	S1P1 ag-PAM 80
Cc1ccc2nc(C(F)(F)F)c(C#N)c(N)c2c1	S1P1 ag-PAM 64.0, HTR1E antagonist 34.7 (no result: 5-HT1A blocker)
Cc1cccc(NC(=O)Nc2cccc(C#N)c2)n1	none
CC1CCCN(C(=O)C2CCN(S(=O)(=O)c3cccc4cccnc34)CC2)C1 (centres undefined)	none
O=C(c1ccco1)N1CCN(/C(=N/S(=O)(=O)c2cccs2)c2ccccc2Cl)CC1	5HT1a ag 29
CC1CCCN(C(=O)CSCC(=O)N=c2sc3ccccc3n2C)C1 (centres undefined)	none (no result: S1P1 ag-PAM, S1P3 agonist)
COc1ccc(Nc2nc(Nc3ccc(OC)cc3)nc(-n3[nH]c(=O)c(C)c3C)n2)cc1	5HT1a ag 34, HTR1E agonist 15, S1P3 agonist 17 (no result: 5-HT1A blocker)
CC(=O)N1CCN(c2ccccc2NC(=O)COc2ccc(Cl)cc2Cl)CC1	none
Cc1nn(Cc2ccccc2)c2sc(C(=O)N3CCN(Cc4ccc5c(c4)OCO5)CC3)cc12	none
Cc1ccc(C(=O)C2CCN(CC(=O)Nc3ccc4c(c3)OCCO4)CC2)cc1	none
Cc1cc(C(=O)OCC(=O)NCc2ccco2)c(C)n1-c1ccc(F)cc1	HTR1E antagonist 37.4
O=C1N2c3ccccc3CCc3cccc(c32)C1(O)C(F)(F)F (centres undefined)	HTR1E antagonist 29
Cc1ccccc1OCc1nc(-c2ccc(NC(=O)c3ccc4c(c3)OCO4)cc2)no1	HTR1E agonist 9.2
COc1cccc(C(=O)Cn2c(N3CCCCC3)nc3c2c(=O)n(C)c(=O)n3C)c1	none
COc1ccc(N2CCN(CCNC(=O)C3CCN(S(=O)(=O)c4cccs4)CC3)CC2)cc1	none
O=C(Nc1nc(-c2nc3ccccc3s2)cs1)c1ccc(S(=O)(=O)N2CCOCC2)cc1	S1P1 ag-PAM 109
Cn1c(=O)cc(SCC(=O)NCCCN2CCN(c3ccccc3F)CC2)c2ccccc21	5-HT1A blocker 60
Cc1nn2c(c1-c1ccccc1)NC1=C(C(=O)CCC1)C2c1cccnc1 (centres undefined)	none
Cc1cc(C(=O)NCCCn2ccnc2)sc1-c1ccccc1	none
Cc1c(C(=O)OCC(C)C)[nH]c2c1C(=O)CC(c1ccco1)C2 (centres undefined)	HTR1E antagonist 69, 5-HT1A blocker 53
COc1ccccc1-c1nnc2sc(C3CCCCC3)nn12	none (no result: 5-HT1A blocker)
Cc1cc(NC(=O)c2oc3ccccc3c2C)ccc1-n1cnnn1	none
CCN(C(=O)c1cc2cc3ccc(C)cc3nc2o1)c1ccc(OC)cc1	5-HT1A blocker 46
C=CS(=O)(=O)c1ccc(Oc2ccc(S(=O)(=O)C=C)cc2)cc1	S1P1 ag-PAM 124, HTR1E antagonist 103, 5-HT1A blocker 106
Cc1cc(C(=O)NCCN2CCN(c3cccc(Cl)c3)CC2)n(-c2ccccc2)n1	5HT1a ag 31
COc1ccc(OC)c(NS(=O)(=O)c2ccc(SC)cc2)c1	none
O=C(NC1CCCCC1)C(c1cccs1)N(CC1CCCO1)C(=O)c1csnn1 (centres undefined)	none
